# Screening data as filed in PubChem.
# An excerpt weighted towards active compounds, which were near 4.3% of everything screened.
# Rtt109 Vps75 – blocks Candida albicans Rtt109/Vps75 acetyltransferase activity | inhibition, % at 34.9 µM | AID 540336 | 330,000 compounds, 0.16% hits | purified Rtt109/Vps75, ThioGlo CoA-SH fluorescence, 4 h;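 active = inhibition of at least 50% in every replicate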
# CAL PDZ FP-1 – human CAL PDZ-peptide interaction inhibition; purified CAL PDZ, TMR-peptide fluorescence polarization, 1 h; 330,000 compounds, 0.02% hits; inhibition, % at 20 µM;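 active = highest replicate inhibition of at least 40%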;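 also: plate controls were DMSO neutral control wells for no effect and unlabeled competitor peptide control wells for full effect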
#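 Control set: unlabelled peptide and DMSO controls / Material: purified CerCALP PDZ construct / Timing: 1 h incubation at room temperature before polarization reading / Doses: 20 µM, one dose / Detection: fluorescence polarization (mP)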
# ALR H2O2 inh – blocks human ALR sulfhydryl oxidase activity. inhibition, % (concentration not given with the values). purified ALR, DTT oxidation, H2O2 HRP-luminol luminescence. P55789. AID 485317. 290,000 compounds, 3.8% hits;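 active = mean replicate inhibition above about 79%, with every replicate also reaching it, limit read from the data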
# Target sequence (P55789 whole entry, looked up): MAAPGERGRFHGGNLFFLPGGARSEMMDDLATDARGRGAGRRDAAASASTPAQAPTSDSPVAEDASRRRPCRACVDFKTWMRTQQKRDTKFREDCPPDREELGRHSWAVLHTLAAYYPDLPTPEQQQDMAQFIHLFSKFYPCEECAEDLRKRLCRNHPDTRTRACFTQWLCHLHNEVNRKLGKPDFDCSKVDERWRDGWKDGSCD
# CAL PDZ FP-2 – CAL PDZ (human) peptide binding inhibition; purified CAL PDZ, TMR-peptide fluorescence polarization, 1 h; Q9HD26; inhibition, % at 24.9 µM; AID 602252; 300,000 compounds, 0.92% hits;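 active = mean inhibition of at least 30% with at least half of replicates also reaching 30%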;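 also: 0% = DMSO neutral control and 100% = excess unlabeled competitor peptide PRC23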
# DYRK1A inh – blocks rat Dyrk1A kinase activity | inhibition, % at 12.5 µM | Q63470 | ADP-Glo luminescence, NFATc1 peptide | 310,000 compounds, 0.43% hits; in the data active = inhibition above about 50%;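 also: plate controls were vehicle with enzyme for no effect and no enzyme for full effect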
# An asterisk follows results filed as active; i = inactive; x = no result given.
SMILES,Rtt109 Vps75,CAL PDZ FP-1,ALR H2O2 inh,CAL PDZ FP-2,DYRK1A inh
Cc1cc(C(=O)NNS(=O)(=O)c2cc(C(=O)O)ccc2Cl)c(C)n1-c1ccccc1,-6,-1,24,39*,x
CN1CCN(c2ccc(S(=O)(=O)N3CCCCC3)cc2NC(=O)c2ccc(F)cc2F)CC1,17,-1,x,-1,-1
CC(C)NC(=O)Cn1cc(C(=O)C(=O)N2CCOCC2)c2ccccc21,-1,-4,3,-1,-3
Cc1c(C(=O)NCc2cccnc2)sc2nc(-c3ccc(F)cc3)cn12,-10,-7,-4,x,5
CC1Cc2nc(SCC(=O)N3CCc4ccccc43)n(C)c(=O)c2S1 (centres undefined),-7,1,98*,-5,3
Cc1cccc(N2CCN(CC3CCCCC3)CC2)c1C,0,-1,-2,47*,8
Cc1ccc(-c2ccnc3nc(-n4cccc4)nn23)o1,-6,-4,-1,-1,-3
COc1ccc(-n2c(=O)c3c4c(sc3n3c(=S)[nH]nc23)CCC4)cc1,1,0,x,8,x
CC(=O)Nc1ccc(NCN2C(=O)C3C4CCC(C4)C3C2=O)cc1 (centres undefined),6,-1,85*,-7,-7
CC(C)CNC(=O)C(=O)NCCCN1CCOCC1,8,-1,x,-1,-10
COc1cc(C)c(C(=O)Oc2cc(C)c(C(=O)O)c(O)c2C)c(OC)c1C,-3,0,89*,-1,8
Cc1cc(C)c2nc(N3C(=O)C(O)=C(C(=O)c4ccco4)C3c3ccco3)sc2c1 (centres undefined),-17,-22,98*,-12,-5
O=c1oc2c(CN3CCN(CCO)CC3)c(O)ccc2cc1-c1ccccn1,i,0,2,3,-15
Cc1cc(F)ccc1S(=O)(=O)Nc1ccc(O)c(Sc2ncn[nH]2)c1,-1,-2,99*,-2,3
O=C(N/N=C/c1ccco1)c1cc(-c2cccs2)[nH]n1,2,-5,18,41*,28
C=CCNC(=S)NNC(=O)c1ccncc1,-2,0,23,x,0
Cc1ccc([N+](=O)[O-])c(OCCN2CCCCCC2)c1,x,-1,1,57*,1
O=C(COC(=O)c1cc(S(=O)(=O)N2CCOCC2)ccc1F)c1ccccc1,0,-1,-1,43*,0
COc1ccc(C(=O)Nc2nnc(CCS(=O)(=O)c3ccc(C)cc3)s2)cc1,2,-1,-3,x,-2
COc1ccc(NC(=O)C2CCCN(CCCc3ccccc3)C2)cc1OCC(C)C (centres undefined),17,-1,-13,x,4
O=Cc1ccc(-n2cccn2)cc1,-6,-1,5,10,-1
COc1ccccc1Nc1c2c(nc3ccc(N)cc13)CCCC2,4,-2,99*,x,-5
CC[C@@H]1CCCCc2ccccc2[C@H](C(=O)C[C@H](O)CC(C)=O)OC1=O,3,-1,x,54*,1
COc1ccc(OCC(=O)NNc2c3ccccc3nc3ccccc23)cc1,-1,3,100*,0,-4
O=C(CN(Cc1ccc(F)cc1)C(=O)c1csnn1)NC1CCCC1,19,-2,-5,-4,1
SMILES,Rtt109 Vps75,CAL PDZ FP-1,ALR H2O2 inh,CAL PDZ FP-2,DYRK1A inh
CC1(C)Cc2nc3[nH]c(=S)[nH]c(=O)c3cc2CO1,3,0,17,-3,1
COc1ccccc1C(=O)NCC(=O)N=Nc1c(O)n(C(C)C)c2ccccc12,64*,-4,-7,-7,5
COc1ccc(C(N)=O)c(OCC(=O)Nc2cc(C)on2)c1,0,0,-1,39*,-3
O=C(O)c1cc(NC(=O)c2cccc(C(=O)Nc3cc(C(=O)O)cc(C(=O)O)c3)c2)cc(C(=O)O)c1,-10,1,5,0,-1
CCc1ccc(-n2cccc2/C=C2/C(=N)N3C(=NC2=O)SN=C3S(C)(=O)=O)cc1,30,-4,58,-8,3
CCC(C)NC(=O)c1nc2c(nnn2Cc2ccccc2Cl)c(=O)[nH]1 (centres undefined),3,-1,88*,1,-3
Cc1ccc(/C=C/C(=O)c2ccccc(=O)c2O)c(C)c1,x,-2,38,-1,14
O=C(NC(=S)N1CCN(c2ccc([N+](=O)[O-])cc2)CC1)c1ccco1,0,-3,-5,-2,-4
Cc1[nH]c2ccc(C(=O)N3CCCCC3)cc2c1C,0,0,96*,-4,-6
